Read-outs that look alike come from different tables or passages of the source.
How the values were obtained:
[1] = system: primary human fibroblasts, primary keratinocytes, CCD841 colon epithelial cells; format: cell-based
FaDu cells [2] = assay: Cellular H2O2 production, Amplex red assay; format: cell-based, human
Summary of the method: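 FaDu cells were grown at 37 °C, 5% CO2 in medium with 10% FBS, 2 mM L-glutamine and 100 μg/mL penicillin/streptomycin. Tests used medium with 10% FBS plus 25 nM sodium selenite. Compound was given in DMSO (0.01% final) across a concentration range or over a time course. H2O2 was read by Amplex red. Runs were in triplicate, shown as mean ± SEM.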

[3] = system: FaDu cell xenografts in SCID mice; assay: Repeated dose study in FaDu xenograft-bearing mice; format: in vivo; details: twice a day i.v., 10 mg/kg TRi-1, 15 mg/kg TRi-2 or 10 mg/kg auranofin; for FaDu xenograft tumor growth: four days
human cancer cell lines = format: cell-based
[4] = system: PyMT-MMTV mice mammary tumors; assay: PyMT-MMTV tumor low frequency dosing study; format: in vivo; details: for tumor growth in PyMT-MMTV mice: three weeks; for tumor volumes compared to vehicle controls: mice surviving 20–22 days, p<0.05
[5] = Liver microsome stability; format: in vitro ADME
FaDu cells [6] = format: cell-based, human
[7] = system: A549 lung carcinoma cells and MEFs; format: cell-based, human, mouse; details: for sensitivity of MEFs with the Txnrd1 gene deleted: Txnrd1 -/- vs Txnrd1 fl/fl MEFs
FaDu cells [8] = assay: Cellular GSH concentrations; format: cell-based, human; details: 6 hours at 10×IC50
HCT116 cells [9] = assay: Cytotoxicity in HCT116 subclones with altered p53 status or BCL-2 overexpression; format: cell-based, human; details: subclones of HCT116 cells
TXNRD1 [10] = target: T1, TXNRD1 (Rattus norvegicus, UniProt O89049); assay: Reversibility of TXNRD1 inhibition; format: biochemical
T1 sequence (O89049 1-499): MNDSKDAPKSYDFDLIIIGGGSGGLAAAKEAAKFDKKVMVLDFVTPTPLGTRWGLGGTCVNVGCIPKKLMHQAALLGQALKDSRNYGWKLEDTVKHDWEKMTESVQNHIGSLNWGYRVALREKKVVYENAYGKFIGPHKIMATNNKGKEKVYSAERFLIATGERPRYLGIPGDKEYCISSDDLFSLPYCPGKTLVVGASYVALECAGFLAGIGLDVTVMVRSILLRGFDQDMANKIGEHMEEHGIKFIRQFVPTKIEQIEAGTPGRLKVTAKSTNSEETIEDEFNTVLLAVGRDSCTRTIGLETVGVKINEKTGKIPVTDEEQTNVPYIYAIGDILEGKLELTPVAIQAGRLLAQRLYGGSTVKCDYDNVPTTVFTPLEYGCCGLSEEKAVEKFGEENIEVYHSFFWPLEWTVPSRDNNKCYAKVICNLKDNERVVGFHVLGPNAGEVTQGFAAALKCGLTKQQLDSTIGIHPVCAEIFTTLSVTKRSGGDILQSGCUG

GPX1 = target: T2, GPX1 (Homo sapiens, UniProt P07203); assay: GPX1 inhibition; format: biochemical
T2 sequence (P07203 1-203): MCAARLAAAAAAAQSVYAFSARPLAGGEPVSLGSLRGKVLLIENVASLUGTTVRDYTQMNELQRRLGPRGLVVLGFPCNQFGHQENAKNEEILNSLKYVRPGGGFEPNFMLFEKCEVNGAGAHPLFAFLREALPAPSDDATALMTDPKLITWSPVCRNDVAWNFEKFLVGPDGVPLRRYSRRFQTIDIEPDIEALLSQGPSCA

[11] = system: human TXNRD1 versus human TXNRD2; assay: Inhibition of human TXNRD1 versus human TXNRD2 with DTNB as substrate; format: biochemical; details: human recombinant enzymes
Summary of the method: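 Human recombinant TXNRD1 and TXNRD2 were assayed with DTNB as substrate, with activity read by absorbance change. TXNRD1 buffer was 50 mM Tris pH 7.5, 2 mM EDTA and 0.1 mg/mL BSA. Compounds were in DMSO. Results were normalized to DMSO and no-enzyme controls. Triplicates, mean ± SEM.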

TXNRD1 [12] = target: T1, TXNRD1; assay: SecTRAP activity; format: biochemical
TXNRD1 [13] = target: T1, TXNRD1; format: binding
[14] = system: JNK and p38 phosphorylation in FaDu cells; assay: Western blot of JNK and p38 phosphorylation; format: cell-based, human; details: FaDu cells treated for 6 hours
HCT116 cells [15] = assay: Mitochondrial respiration, Seahorse assay; format: cell-based, human
NCI-60 cell panel = details: read-out: average growth inhibition to 50% (GI50); average over NCI-60 cell panel, screened previously; ref https://dtp.cancer.gov, NSC351105 (TRi-2) and NSC321521 (auranofin); cited from earlier work
FaDu cells [16] = format: cell-based, human; remark: listed apart in the source
FaDu cells [17] = assay: Cytotoxicity towards FaDu cells, 72 hours; format: cell-based, human; details: 72 hours of incubation
Summary of the method: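 Viability of FaDu cells after 72 h with test compound, in medium with 10% FBS and 25 nM sodium selenite, at 37 °C and 5% CO2. DMSO vehicle at 0.01% final. Run in triplicate and reported as mean ± SEM.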

[18] = system: MDA-MB-231 xenografts in athymic mice; assay: MDA-MB-231 orthotopic xenograft efficacy study; format: in vivo; details: for MDA-MB-231 xenograft tumor growth: 22 days, p<0.0001 vs vehicle
[19] = system: cellular TXNRD activity in FaDu cells; assay: Cellular TXNRD activity, insulin-endpoint assay; format: cell-based, human; details: 3 hours of compound exposure
SCID mice = assay: Single dose escalation toxicity study; details: mouse, in vivo, iv
[20] = system: FaDu cell xenografts in SCID mice; assay: [18F]-FDG PET study of FaDu xenografts; format: in vivo, mouse; details: 5 mg/kg i.p. once daily
Summary of the method: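 Male SCID mice carried FaDu xenografts (1×10^6 cells); baseline scan at day 11, with food removed. Isoflurane anaesthesia on a 37 °C pad. [18F]-FDG i.v., 60-min 3D acquisition. Treatment was i.p. once daily (n=8) or vehicle (n=9), rescanned on day 3. SUVmean was taken over ROIs ≥1.8×10^5 Bq/mL, and day 3 was compared with day 0 by paired t-test.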

[21] = i.p. twice a week, TRi-1 5 mg/kg, auranofin 10 mg/kg
[22] = HCT116 cells, 30-minute or 5-hour exposure

SMILES | potency against non-cancerous cells compared to cancer cell lines [1] | cellular H2O2 production (FaDu cells [2]) | toxicity and mouse weight in repeated dose study [3] | FaDu xenograft tumor growth [3] | tumor growth in PyMT-MMTV mice [4, 21] | tumor volumes compared to vehicle controls [4] | metabolism in liver microsomes [5] | effect of GSH depletion with BSO on cytotoxicity (FaDu cells [6]) | cytotoxicity towards MEF cells versus A549 cells [7] | sensitivity of MEFs with the Txnrd1 gene deleted [7] | effect on cellular GSH concentrations (FaDu cells [8]) | resistance upon altered p53 status or BCL-2 overexpression (HCT116 cells [9]) | less efficient in inhibiting GPX1 than TXNRD1 (GPX1) | thermal stability of NADPH-reduced TXNRD1 upon incubation with compound (TXNRD1 [13]) | JNK and p38 phosphorylation [14] | ATP-coupled basal respiration (HCT116 cells [15]; [22]) | also measured
CC(=O)OC[C@H]1O[C@@H]([S-])[C@H](OC(C)=O)[C@@H](OC(C)=O)[C@@H]1OC(C)=O.CCP(CC)CC.[Au+] [auranofin, reference compound] | only displayed lower potency against the CDD841 cells | increased cellular H2O2 production | no signs of overt toxicity or changes in mouse weight | decreased tumor growth compared to vehicle controls within four days | impaired tumor growth | significantly smaller compared to the vehicle controls | rather rapid metabolism | enhanced the cytotoxicity | similarly cytotoxic towards these two cell types | minimally affected | lowered GSH | no apparent resistance | over 1000 fold | not with TRi-2 or auranofin | did not activate JNK and p38 phosphorylation as robustly | deteriorated ATP-coupled respiration | cytotoxic potency, side-by-side comparison (human cancer cell lines): on average more potent than TRi-1; survival during observation [4, 21]: two mice in the auranofin group had to be sacrificed due to poor health; mode of TXNRD1 inhibition (TXNRD1 [10]): irreversibly inhibit TXNRD1 in an NADPH-dependent manner; GPX1 inhibition (GPX1; preincubated with GPX1 in the absence of GSH, high concentrations): moderate inhibition; TXNRD1 versus TXNRD2 inhibition profile [11]: pan-TXNRD inhibitor; SecTRAP formation (NADPH-dependent redox cycling with juglone) (TXNRD1 [12]): maintained substantial NADPH-dependent redox cycling with juglone; maximal respiratory capacity (HCT116 cells [15]): impaired maximal respiratory capacity; GI50 (NCI-60 cell panel): 760 nM; cytotoxicity in colony-forming assay (FaDu cells [16]): more cytotoxic than TRi-1
COc1cccc(S(=O)(=O)c2ccc(Cl)cc2)n1 [TRi-62] |  |  |  |  |  |  |  |  |  |  |  |  |  |  |  |  | cytotoxicity towards FaDu cells (FaDu cells [17]): loss of cytotoxicity
COc1ccc([N+](=O)[O-])c(S(=O)(=O)c2ccc(Cl)cc2)n1 [TRi-1] | reduced potency | increased cellular H2O2 production | no signs of overt toxicity or changes in mouse weight | decreased tumor growth compared to vehicle controls within four days | impaired tumor growth | significantly smaller compared to the vehicle controls | rather rapid metabolism | enhanced the cytotoxicity | preferentially toxic towards the A549 cells | additional resistance | no effect on cellular GSH concentrations | no apparent resistance | over 1000 fold | stability was increased | efficiently activated JNK and p38 phosphorylation | lacked effects on basal respiration | MDA-MB-231 xenograft tumor growth ([18]; 10 mg/kg i.p.): significantly decreased compared to the vehicle controls; complete tumor regression ([18]; 10 mg/kg i.p., n=12): one tumor in the TRi-1 i.p. group completely regressing; systemic toxicity in MDA-MB-231 xenograft study ([18]; 10 mg/kg i.v. or i.p.): no signs of overt systemic toxicity; MDA-MB-231 xenograft tumor growth ([18]; 10 mg/kg i.v.): significantly decreased compared to the vehicle controls; mode of TXNRD1 inhibition (TXNRD1 [10]; with or without NADPH, before and after desalting): irreversibly inhibit TXNRD1 in an NADPH-dependent manner; specificity for TXNRD1 compared to inhibition of TXNRD2 [11]: 5- to 10 fold; SecTRAP formation (NADPH-dependent redox cycling with juglone) (TXNRD1 [12]; after inhibition of normal TXNRD1 activity and desalting): maintained substantial NADPH-dependent redox cycling with juglone; inhibition of cellular TXNRD activity [19]: equal or greater potency compared to that of auranofin; maximal respiratory capacity (HCT116 cells [15]; [22]): little effect on maximal respiratory capacity; highest administrable dose tolerated without overt signs of toxicity (SCID mice): 10 mg/kg; activated caspase-3 staining in excised xenografts ([20]; between days three and four): increased staining for activated caspase-3; [18F]-FDG uptake in viable parts of the tumors ([20]; day 3 vs day 0): markedly decreased

Source: paper PMC7059553 (Science translational medicine, 2018)
